Active and inactive are the calls of the source. The calls are words filed in the database; no cut-off is given here.
Experiments:
[1] = tested on: Trypanosoma cruzi; experiment: Trypanocidal activity against Trypanosoma cruzi Tulahuen trypomastigotes infected in mouse whole blood assessed as viable trypomastigote cells at 20 uM after 96 hrs by trypan blue assay relative to control; assay type: functional
Procedure, shortened: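 Trypomastigotes were exposed to 20 μM in 100% whole blood at 37 °C. Viable parasites were counted after 24, 48, 72 and 96 h. Results are means ± SD of three independent experiments.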

[2] = tested on: Trypanosoma cruzi; experiment: Trypanocidal activity against Trypanosoma cruzi Tulahuen amastigotes infected in BALB/C mouse bone marrow derived macrophages assessed as endocytic index at 1200 uM treated for 24 hrs followed by compound washout measured after 48 hrs by immunofluorescence assay (reference value: 213.66 +/- 58.79); assay type: functional
[3] = tested on: Trypanosoma cruzi; experiment: Trypanocidal activity against Trypanosoma cruzi Tulahuen amastigotes infected in BALB/C mouse bone marrow derived macrophages assessed as endocytic index at 1800 uM treated for 24 hrs followed by compound washout measured after 48 hrs by immunofluorescence assay (reference value: 213.66 +/- 58.79); assay type: functional
[4] = tested on: Trypanosoma cruzi; experiment: Trypanocidal activity against Trypanosoma cruzi Tulahuen amastigotes infected in BALB/C mouse bone marrow derived macrophages assessed as endocytic index at 2000 uM treated for 24 hrs followed by compound washout measured after 48 hrs by immunofluorescence assay (reference value: 213.66 +/- 58.79); assay type: functional
[5] = tested on: Trypanosoma cruzi; experiment: Trypanocidal activity against Trypanosoma cruzi Tulahuen amastigotes infected in BALB/C mouse bone marrow derived macrophages assessed as reduction in parasite infected macrophages at 0.2 uM after 72 hrs by immunofluorescence assay relative to control; assay type: functional
[6] = tested on: Trypanosoma cruzi; experiment: Trypanostatic activity against Trypanosoma cruzi Tulahuen amastigotes infected in BALB/C mouse bone marrow derived macrophages assessed as effect in subpelicullar microtubules at 20 uM after 24 hrs by transmission electron microscopic analysis; assay type: functional
Procedure, shortened: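 Bone marrow-derived macrophages were infected for 24 h, then exposed to 20 μM for 24 h or left untreated. Intracellular amastigote ultrastructure was examined by transmission electron microscopy, covering mitochondrion, nucleus, kinetoplast, flagellum, flagellar pocket, subpellicular microtubules and cytoplasmic structures.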

[7] = tested on: J774; experiment: Cytotoxicity against mouse J774 assessed as reduction in cell viability at 0.2 to 2000 uM after 24 hrs by trypan blue exclusion assay; assay type: cell-based; settings: j774, 24 h
Procedure, shortened: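 Mammalian cells (human PBMC, Swan 71, Jurkat; bone marrow-derived macrophages; J774) were exposed to 3-HK at 0.2 to 2000 μM for 24 h. Viability was then scored by trypan blue exclusion.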

Structure (SMILES): Nc1c(O)cccc1C(=O)C[C@H](N)C(=O)O
- Activity [1]: 50%
- Activity [2]: 106.06
- Activity [3]: 110.69
- Activity [4]: 104.34
- inhibition at 0.2 µM [5]: 59%
- Activity [6]: inactive
- Activity [7]: Non-Toxic

Reference: ChEMBL document CHEMBL4052792, “3-Hydroxykynurenine, a Tryptophan Metabolite Generated during the Infection, Is Active Against Trypanosoma cruzi” (ACS Med Chem Lett, 2017)
